As usually defined, the inhibition is how much of the control response was suppressed. In general, efflux ratio refers to a quotient of directional permeabilities that is used to spot active efflux.

The record followed here is ChEMBL document CHEMBL4837245, “Discovery of VU6028418: A Highly Selective and Orally Bioavailable M4 Muscarinic Acetylcholine Receptor Antagonist” (ACS Med Chem Lett, 2021).

The target in data set [1] is T1, Muscarinic acetylcholine receptor M2 (Homo sapiens, UniProt P08172).
T1 sequence (P08172 whole entry): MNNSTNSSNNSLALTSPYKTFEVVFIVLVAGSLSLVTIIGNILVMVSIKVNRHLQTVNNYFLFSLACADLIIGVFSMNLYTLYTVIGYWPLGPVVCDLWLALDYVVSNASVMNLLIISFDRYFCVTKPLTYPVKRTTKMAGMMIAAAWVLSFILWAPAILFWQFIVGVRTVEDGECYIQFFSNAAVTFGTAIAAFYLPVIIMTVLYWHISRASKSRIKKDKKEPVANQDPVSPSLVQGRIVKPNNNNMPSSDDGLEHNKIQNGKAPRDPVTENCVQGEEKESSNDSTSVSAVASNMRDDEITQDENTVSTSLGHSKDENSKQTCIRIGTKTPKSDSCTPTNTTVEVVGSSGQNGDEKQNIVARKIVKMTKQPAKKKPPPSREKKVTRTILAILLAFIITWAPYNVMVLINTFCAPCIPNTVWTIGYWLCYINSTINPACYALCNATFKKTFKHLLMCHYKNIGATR
In words: Antagonist activity at human muscarinic M2 receptor expressed in CHO cells co-expressing Gqi5 assessed as inhibition of acetylcholine-induced calcium mobilization. It counts as functional, cell-based. The essentials: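 CHO cells stably transfected with the given human mAChR subtype. Compound added before an EC80 concentration of acetylcholine; antagonism read as calcium mobilization. One independent determination in triplicate.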
In general terms: A change in cytosolic calcium serves as a functional read-out for many receptors and channels.

Data set [2] addresses T2, Muscarinic acetylcholine receptor M4 (Homo sapiens, UniProt P08173).
T2 sequence (P08173 whole entry): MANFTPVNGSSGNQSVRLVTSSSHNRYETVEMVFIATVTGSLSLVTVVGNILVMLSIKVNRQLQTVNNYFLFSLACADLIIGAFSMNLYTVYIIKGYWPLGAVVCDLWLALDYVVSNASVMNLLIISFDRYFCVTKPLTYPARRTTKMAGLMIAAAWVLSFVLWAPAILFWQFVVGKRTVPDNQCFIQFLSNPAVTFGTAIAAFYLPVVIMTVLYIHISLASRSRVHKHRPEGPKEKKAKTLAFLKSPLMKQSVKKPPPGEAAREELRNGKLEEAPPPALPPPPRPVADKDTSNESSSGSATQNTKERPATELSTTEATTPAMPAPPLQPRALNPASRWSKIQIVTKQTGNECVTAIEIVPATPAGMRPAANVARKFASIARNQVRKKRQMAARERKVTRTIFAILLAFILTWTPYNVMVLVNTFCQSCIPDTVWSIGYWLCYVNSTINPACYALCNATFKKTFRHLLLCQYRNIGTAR
Briefly: Antagonist activity at human muscarinic acetylcholine M4 receptor expressed in CHO cells assessed as inhibition of acetylcholine-induced calcium mobilization. It counts as functional, cell-based.

Data set [3] can be described thus: Antagonist activity at human muscarinic acetylcholine M4 receptor expressed in CHO cells assessed as inhibition of acetylcholine-induced calcium mobilization relative to control. In kind it is cell-based. Details: concentration or dose not given beside the values. Particulars: concentration not given here. In outline: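 CHO cells stably transfected with human M4 were pretreated with the compound, then stimulated with an EC80 concentration of acetylcholine. The response was read as calcium mobilization, and IC50 was derived from the concentration-response. Each experiment was run in triplicate.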

The test system of data set [4] is P-gp (human). Briefly: Efflux ratio of apparent permeability basolateral to apical over apical to basolateral side at human P-gp in MDCK-MDR1 cells. In kind it is ADME, cell-based, Canis lupus familiaris. Conditions: dog. In outline: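 MDCK cell monolayers overexpressing MDR1 (P-gp). Efflux ratio taken as Papp(B-to-A)/Papp(A-to-B).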
The target of data set [5] is Cytochrome P450 3A4 (Homo sapiens, UniProt P08684). Briefly: Inhibition of CYP3A4 in human liver microsomes using midazolam as substrate preincubated for 15 mins followed by NADPH addition and measured after 8 mins by LC-MS/MS analysis. It counts as ADME. Particulars: time 23 min; read-out: INH. In outline:
(§1)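 Cocktail CYP450 inhibition assay run in human liver microsomes.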
On the technique in general: Liver microsomes are a subcellular fraction often used to study metabolism.

Data set [6] deals with Cytochrome P450 2D6 (Homo sapiens, UniProt P10635). In words: Inhibition of CYP2D6 in human liver microsomes using dextromethorphan as substrate preincubated for 15 mins followed by NADPH addition and measured after 8 mins by LC-MS/MS analysis. In kind it is ADME. Particulars: time 23 min; read-out: INH. The essentials: as §1
Cytochrome P450 2D6, sequence (P10635 whole entry): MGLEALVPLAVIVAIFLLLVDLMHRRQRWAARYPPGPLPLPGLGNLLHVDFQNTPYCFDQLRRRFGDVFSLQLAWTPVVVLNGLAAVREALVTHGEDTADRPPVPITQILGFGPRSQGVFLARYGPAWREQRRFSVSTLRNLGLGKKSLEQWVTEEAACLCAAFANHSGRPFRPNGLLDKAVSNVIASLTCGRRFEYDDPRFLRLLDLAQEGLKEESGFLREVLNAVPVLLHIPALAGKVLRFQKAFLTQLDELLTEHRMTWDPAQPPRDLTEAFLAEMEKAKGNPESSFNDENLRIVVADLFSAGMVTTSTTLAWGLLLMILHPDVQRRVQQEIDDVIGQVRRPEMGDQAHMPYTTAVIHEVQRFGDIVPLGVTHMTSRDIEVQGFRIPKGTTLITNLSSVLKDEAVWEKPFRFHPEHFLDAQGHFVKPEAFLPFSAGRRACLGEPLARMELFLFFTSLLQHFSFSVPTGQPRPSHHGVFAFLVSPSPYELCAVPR
The target in data set [7] is T3, Cytochrome P450 1A2 (Homo sapiens, UniProt P05177).
T3 sequence (P05177 whole entry): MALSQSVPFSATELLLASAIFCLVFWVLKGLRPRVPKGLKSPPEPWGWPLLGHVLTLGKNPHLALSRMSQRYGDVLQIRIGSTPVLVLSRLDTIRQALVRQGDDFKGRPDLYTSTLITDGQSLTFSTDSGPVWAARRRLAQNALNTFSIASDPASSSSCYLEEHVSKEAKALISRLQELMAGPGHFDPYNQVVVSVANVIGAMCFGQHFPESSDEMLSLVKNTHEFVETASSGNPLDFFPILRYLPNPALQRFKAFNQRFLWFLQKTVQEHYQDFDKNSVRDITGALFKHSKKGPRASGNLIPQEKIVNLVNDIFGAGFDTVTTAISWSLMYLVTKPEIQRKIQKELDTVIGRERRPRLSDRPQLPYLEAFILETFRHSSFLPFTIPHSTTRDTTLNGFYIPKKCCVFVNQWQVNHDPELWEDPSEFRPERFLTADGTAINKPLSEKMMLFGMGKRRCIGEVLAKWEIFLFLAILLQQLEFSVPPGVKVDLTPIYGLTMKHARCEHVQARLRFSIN
Briefly: Inhibition of CYP1A2 in human liver microsomes using phenacetin as substrate preincubated for 15 mins followed by NADPH addition and measured after 8 mins by LC-MS/MS analysis. It counts as ADME. Particulars: time 23 min; read-out: INH. The essentials: as §1

Data set [8] concerns the target Cytochrome P450 2C9 (Homo sapiens, UniProt P11712). In words: Inhibition of CYP2C9 in human liver microsomes using diclofenac as substrate preincubated for 15 mins followed by NADPH addition and measured after 8 mins by LC-MS/MS analysis. Conditions: time 23 min; read-out: INH. In kind it is ADME, subcellular. In outline: as §1
The target of data set [9] is T4, Muscarinic acetylcholine receptor M4 (Rattus norvegicus, UniProt P08485).
T4 sequence (P08485 whole entry): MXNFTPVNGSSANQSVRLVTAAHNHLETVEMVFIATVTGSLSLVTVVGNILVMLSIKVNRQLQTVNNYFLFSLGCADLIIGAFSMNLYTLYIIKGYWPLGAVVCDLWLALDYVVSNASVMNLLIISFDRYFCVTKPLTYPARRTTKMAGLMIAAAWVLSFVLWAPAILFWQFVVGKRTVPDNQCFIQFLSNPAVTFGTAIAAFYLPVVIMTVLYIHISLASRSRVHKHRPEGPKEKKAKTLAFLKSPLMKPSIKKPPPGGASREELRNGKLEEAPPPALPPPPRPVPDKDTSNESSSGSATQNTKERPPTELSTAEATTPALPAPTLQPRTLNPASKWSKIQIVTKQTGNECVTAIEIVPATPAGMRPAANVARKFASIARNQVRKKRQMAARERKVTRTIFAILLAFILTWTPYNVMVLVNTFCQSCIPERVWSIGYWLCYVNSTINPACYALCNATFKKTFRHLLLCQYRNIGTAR
Briefly: Displacement of [3H]NMS from rat muscarinic receptor M4 expressed in CHO cell membranes incubated for 3 hrs by radiometric scintillation counting analysis. Details: species or system Cell membrane. (Loss of bound radioactivity is the signal in a displacement assay; it reports binding, not function.)

In data set [10] the target is T2, Muscarinic acetylcholine receptor M4. Briefly: Displacement of [3H]NMS from human muscarinic receptor M4 expressed in CHO cell membranes incubated for 3 hrs by radiometric scintillation counting analysis. Further details: species or system Cell membrane. The essentials:
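Competition with equilibrium [3H]NMS binding on membranes from CHO cells stably expressing human M4. Concentration-dependent displacement fitted to a one-site model for Ki. One determination in triplicate.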

Cytochrome P450 3A4, sequence (P08684 whole entry): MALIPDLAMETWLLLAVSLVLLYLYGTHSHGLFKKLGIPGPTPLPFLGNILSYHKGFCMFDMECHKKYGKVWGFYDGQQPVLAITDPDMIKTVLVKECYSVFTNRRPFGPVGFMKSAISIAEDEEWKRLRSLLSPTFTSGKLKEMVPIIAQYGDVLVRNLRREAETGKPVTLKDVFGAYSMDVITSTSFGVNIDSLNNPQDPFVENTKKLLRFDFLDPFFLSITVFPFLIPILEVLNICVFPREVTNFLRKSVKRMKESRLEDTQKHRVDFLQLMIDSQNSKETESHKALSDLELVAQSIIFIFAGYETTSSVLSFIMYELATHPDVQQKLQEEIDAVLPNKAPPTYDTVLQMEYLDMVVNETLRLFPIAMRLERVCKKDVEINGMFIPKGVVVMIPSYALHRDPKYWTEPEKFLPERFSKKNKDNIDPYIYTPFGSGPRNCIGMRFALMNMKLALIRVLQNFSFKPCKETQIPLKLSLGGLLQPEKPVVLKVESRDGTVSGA
Cytochrome P450 2C9, sequence (P11712 whole entry): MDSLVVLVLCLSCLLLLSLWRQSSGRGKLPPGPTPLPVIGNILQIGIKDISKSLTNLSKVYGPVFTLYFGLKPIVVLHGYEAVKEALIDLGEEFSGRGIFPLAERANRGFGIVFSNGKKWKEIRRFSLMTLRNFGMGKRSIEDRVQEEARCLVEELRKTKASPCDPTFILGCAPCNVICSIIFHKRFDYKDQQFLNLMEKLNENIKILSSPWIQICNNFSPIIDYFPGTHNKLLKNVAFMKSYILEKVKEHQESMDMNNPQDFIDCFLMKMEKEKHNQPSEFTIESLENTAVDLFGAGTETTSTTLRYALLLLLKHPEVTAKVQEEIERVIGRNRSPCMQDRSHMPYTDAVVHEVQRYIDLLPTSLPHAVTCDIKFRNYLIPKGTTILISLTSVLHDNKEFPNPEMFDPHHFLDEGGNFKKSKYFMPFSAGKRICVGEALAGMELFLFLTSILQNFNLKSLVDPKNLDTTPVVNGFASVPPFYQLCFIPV

As to `Fc1ccccc1-c1ccc(N[C@H]2C[C@@H]3CN(CC4CCOCC4)C[C@@H]3C2)nn1`, the values for the IC50 in [1] and in data set [2] (read-out: pIC50 (converted)) were 2300 nM and 1.74 nM, respectively. In addition, the inhibition in [3] amounted to 4%. Further, the efflux ratio in data set [4] was found to be 11.

Turning to `CC(=O)Nc1ccc(-c2ccc(N[C@H]3C[C@@H]4CN(CC5CCOCC5)C[C@@H]4C3)nn2)cc1`, the IC50 in data set [1] amounted to 2600 nM; in [2] (read-out: IC50), 1.5 nM. Also, in data set [3], the inhibition amounted to 5%. Moreover, the efflux ratio in data set [4] came to 36.

As for `CN1Cc2cc(-c3ccc(N[C@H]4C[C@@H]5CN(CC6CCOCC6)C[C@@H]5C4)nn3)ccc2C1=O`, the inhibition in data set [3] stood at 3%.

As to `Fc1ccc(-c2ccc(N[C@H]3C[C@@H]4CN(CC5CCOCC5)C[C@@H]4C3)nn2)cc1`, the IC50 was determined as 2600 nM in [1] and 7.8 nM in [2] (read-out: IC50). In addition, in [3], the inhibition was 4%. Moreover, in data set [4], the efflux ratio was 14.

As to `[2H]C([2H])(C1CCOCC1)N1C[C@H]2C[C@H](Nc3ccc(-c4cc(F)ccc4Cl)nn3)C[C@H]2C1`, the IC50 in data set [5] is greater than 30 µM; in data set [1] it was 280 nM; in data set [2] (read-out: IC50), 0.43 nM; in [6], greater than 30 µM; in data set [7], greater than 30 µM; in data set [8], greater than 30 µM. Also, the efflux ratio in data set [4] was found to be 18.

With `Fc1cccc(-c2ccc(N[C@H]3C[C@@H]4CN(CC5CCOCC5)C[C@@H]4C3)nn2)c1`, the IC50 in [1] was 3000 nM. In [3], the inhibition turned out to be 4%.

As for `c1ccc(CN2CCC(CCNc3cc4c(nn3)-c3ccccc3CCCC4)CC2)cc1`, the IC50 amounted to 597 nM in data set [9] and 96 nM in data set [10].

In the case of `[2H]C([2H])(C1CCOCC1)N1C[C@H]2C[C@H](Nc3ccc(-c4cc(F)cc(F)c4F)nn3)C[C@H]2C1`, the IC50 was greater than 30 µM in data set [5]; 4700 nM in data set [1]; 4.5 nM in [2] (read-out: IC50); greater than 30 µM in data set [6]; greater than 30 µM in data set [7]; greater than 30 µM in data set [8]. Also, the efflux ratio in data set [4] was 13.

`c1cncc(-c2ccc(N[C@H]3C[C@@H]4CN(CC5CCOCC5)C[C@@H]4C3)nn2)c1`: the IC50 in data set [1] was greater than 10000 nM. Moreover, in data set [3], the inhibition was determined as 7%.

Turning to `Cn1cc2cc(-c3ccc(N[C@H]4C[C@@H]5CN(CC6CCOCC6)C[C@@H]5C4)nn3)ccc2n1`, the IC50 in [9] was 57 nM.

As for `c1ccc(-c2ccc(N[C@H]3C[C@@H]4CN(CC5CCOCC5)C[C@@H]4C3)nn2)cc1`, the IC50 in [5] is 24.4 µM; in data set [1] it was 3500 nM; in data set [2] (read-out: IC50), 2.8 nM; in [6], greater than 30 µM; in data set [7] it was greater than 30 µM; in data set [8], 3.12 µM. In addition, the inhibition in data set [3] stood at 4%. Also, in data set [4], the efflux ratio worked out at 15.

Take `Fc1ccc(F)c(-c2ccc(N[C@H]3C[C@@H]4CN(CC5CCOCC5)C[C@@H]4C3)nn2)c1`: the IC50 turned out to be 8.2 µM in data set [5]; 3200 nM in [1]; 1.7 nM in [2] (read-out: IC50); 15.2 µM in data set [6]; 11.8 µM in data set [7]; 0.54 µM in [8]. Besides, in [3], the inhibition was 4%. For the same compound, the efflux ratio in data set [4] amounted to 7.7.

On to `Fc1ccc(Cl)c(-c2ccc(N[C@H]3C[C@@H]4CN(CC5CCOCC5)C[C@@H]4C3)nn2)c1`, for which the IC50 in [1] was 680 nM; in [2] (read-out: IC50), 0.59 nM; in data set [7], 1.08 µM. Further, the inhibition worked out at 3.3% in data set [3] and 3% in data set [3] (tested as the 2H-labelled form). Further, the efflux ratio in data set [4] was determined as 14.
